Drawing on ChEMBL document CHEMBL1155277, “Synthesis of new 4-isopropylthiazole hydrazide analogs and some derived clubbed triazole, oxadiazole ring systems--a novel class of potential antibacterial, antifungal and antitubercular agents” (Eur J Med Chem, 2009), this text covers MIC for eleven molecules.

Molecules are shown by their SMILES. ≈ marks a conversion by molar mass, not a printed value.

Common to all, as to format: functional
One assay concerns Enterococcus faecalis. The assay is described as follows: Antimicrobial activity against Streptococcus faecalis ATCC 14506 after 24 hrs by broth microdilution method. The conditions noted are these: ATCC 14506, 24 h. In outline:
(§1)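 Broth microdilution in tubes. Compounds were dissolved at 10 mg in 1 mL DMSO and diluted in Mueller-Hinton Broth for bacteria or Sabouraud Liquid Medium for yeasts and A. niger. Final concentrations were 1–500 µg/mL (1, 2, 4, 8, 16, 31.25, 62.5, 125, 250, 500), with DMSO at most 1% v/v. Inoculum was 10^5 cfu/mL, incubated at 37 °C for 24 h. MIC was the lowest concentration giving complete growth inhibition. Media and media-plus-DMSO served as growth controls.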
Background: In broth dilution the organism is exposed to a series of concentrations in liquid medium.

The subject of a further assay is Candida tropicalis. The assay is described as follows: Antimicrobial activity against Candida tropicalis ATCC 1369 after 24 hrs by broth microdilution method. To be noted: ATCC 1369, 24 h. In outline:
as §1

For another assay, the system named is Saccharomyces cerevisiae. The assay is described as follows: Antimicrobial activity against Saccharomyces cerevisiae ATCC 9763 after 24 hrs by broth microdilution method. To be noted: ATCC 9763, 24 h. In outline:
as §1

In a further assay the test system is Bacillus subtilis. The assay is described as follows: Antimicrobial activity against Bacillus subtilis ATCC 60511 after 24 hrs by broth microdilution method. The conditions noted are these: ATCC 60511, 24 h. The method, boiled down:
as §1

In another assay the test system is Escherichia coli. The assay is described as follows: Antimicrobial activity against Escherichia […] after 24 hrs by broth microdilution method. The method, boiled down: as §1
In a further assay the test system is Staphylococcus aureus. The assay is described as follows: Antimicrobial activity against Staphylococcus aureus ATCC 11632 after 24 hrs by broth microdilution method. The conditions noted are these: ATCC 11632, 24 h. In outline: as §1
The subject of another assay is Aspergillus niger. The assay is described as follows: Antimicrobial activity against Aspergillus niger ATCC 6275 after 24 hrs by broth microdilution method. To be noted: ATCC 6275, 24 h. The method, boiled down: as §1
The next assay deals with Pseudomonas aeruginosa. The assay is described as follows: Antimicrobial activity against Pseudomonas aeruginosa ATCC 10145 after 24 hrs by broth microdilution method. To be noted: ATCC 10145, 24 h. In outline: as §1
The subject of the next assay is Klebsiella pneumoniae. The assay is described as follows: Antimicrobial activity against Klebsiella pneumoniae ATCC 10031 after 24 hrs by broth microdilution method. To be noted: ATCC 10031, 24 h. The method, boiled down:
as §1

Assay [1] has as its system Mycobacterium tuberculosis. The assay is described as follows: Antitubercular activity against Mycobacterium tuberculosis H37Rv after 21 days by broth dilution assay. The conditions noted are these: 504 h. The method, boiled down: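 H37Rv frozen stock in Middlebrook 7H9 broth with 10% albumin-dextrose-catalase and 0.2% glycerol, thawed and diluted to 10⁵ cfu mL⁻¹. Compounds dissolved in DMSO, diluted in broth (final DMSO 1.3%). U-tubes inoculated, incubated 37 °C for 21 days. Growth scored visually against drug-free and inoculum-free controls and isoniazid. MIC = lowest concentration inhibiting […] of starting population.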

Usually MIC stands for the lowest concentration found to suppress growth. Lower therefore signals a more susceptible organism. With `COc1cc(/C=N/NC(=O)c2nc(C(C)C)cs2)cc(OC)c1OC`, the MIC against Enterococcus faecalis is 250 µg/mL (≈ 688 µM); with Candida tropicalis it was 62.5 µg/mL (≈ 172 µM); against Saccharomyces cerevisiae, 125 µg/mL (≈ 344 µM); in the assay on Bacillus subtilis, 125 µg/mL (≈ 344 µM); against Escherichia coli, 125 µg/mL (≈ 344 µM); in the assay on Staphylococcus aureus it was 500 µg/mL (≈ 1380 µM). The MIC against Aspergillus niger was 31.2 µg/mL (≈ 86 µM); against Pseudomonas aeruginosa, 31.2 µg/mL (≈ 86 µM); in the assay on Klebsiella pneumoniae it was 125 µg/mL (≈ 344 µM); in assay [1], 125 µg/mL (≈ 344 µM).

In the case of `CC(C)c1csc(-c2nnc(S)o2)n1`, the MIC against Enterococcus faecalis stood at 31.2 µg/mL (≈ 137 µM); against Candida tropicalis, 16 µg/mL (≈ 70.4 µM); against Saccharomyces cerevisiae, 31.2 µg/mL (≈ 137 µM); in the assay with Bacillus subtilis, 16 µg/mL (≈ 70.4 µM); with Escherichia coli it was 31.2 µg/mL (≈ 137 µM); in the assay with Staphylococcus aureus, 125 µg/mL (≈ 550 µM). The MIC came to 31.2 µg/mL (≈ 137 µM) in the assay on Aspergillus niger, 31.2 µg/mL (≈ 137 µM) against Pseudomonas aeruginosa, 16 µg/mL (≈ 70.4 µM) against Klebsiella pneumoniae and 8 µg/mL (≈ 35.2 µM) in assay [1].

For the molecule `CC(=O)N1N=C(c2nc(C(C)C)cs2)OC1c1ccccc1` (stereo unspecified), the MIC is 62.5 µg/mL (≈ 198 µM) with Enterococcus faecalis; 16 µg/mL (≈ 50.7 µM) in the assay with Candida tropicalis; 31.2 µg/mL (≈ 99.1 µM) in the assay on Saccharomyces cerevisiae; 31.2 µg/mL (≈ 99.1 µM) against Bacillus subtilis; 62.5 µg/mL (≈ 198 µM) in the assay with Escherichia coli; 125 µg/mL (≈ 396 µM) against Staphylococcus aureus. Also, the MIC in the assay with Aspergillus niger worked out at 16 µg/mL (≈ 50.7 µM); against Pseudomonas aeruginosa it was 16 µg/mL (≈ 50.7 µM); against Klebsiella pneumoniae, 62.5 µg/mL (≈ 198 µM); in [1], 31.2 µg/mL (≈ 99.1 µM).

With `CC(C)c1csc(C(=O)N/N=C/c2ccc([N+](=O)[O-])cc2)n1`, the MIC amounted to 250 µg/mL (≈ 785 µM) against Enterococcus faecalis; 62.5 µg/mL (≈ 196 µM) in the assay on Candida tropicalis; 125 µg/mL (≈ 393 µM) in the assay with Saccharomyces cerevisiae; 125 µg/mL (≈ 393 µM) in the assay on Bacillus subtilis; 31.2 µg/mL (≈ 98.2 µM) in the assay with Escherichia coli; 125 µg/mL (≈ 393 µM) in the assay on Staphylococcus aureus. Also, the MIC against Aspergillus niger is 31.2 µg/mL (≈ 98.2 µM); against Pseudomonas aeruginosa, 125 µg/mL (≈ 393 µM); in the assay on Klebsiella pneumoniae, 125 µg/mL (≈ 393 µM); in assay [1], 125 µg/mL (≈ 393 µM).

As to `C/C(=N/NC(=O)c1nc(C(C)C)cs1)c1ccc(C)cc1`, the MIC against Enterococcus faecalis is 125 µg/mL (≈ 415 µM); against Candida tropicalis it was 250 µg/mL (≈ 829 µM); with Saccharomyces cerevisiae, 125 µg/mL (≈ 415 µM); against Bacillus subtilis, 250 µg/mL (≈ 829 µM); in the assay with Escherichia coli, 250 µg/mL (≈ 829 µM); in the assay on Staphylococcus aureus it was 250 µg/mL (≈ 829 µM). In addition, the MIC against Aspergillus niger came out at 500 µg/mL (≈ 1660 µM); in the assay on Pseudomonas aeruginosa, 250 µg/mL (≈ 829 µM); with Klebsiella pneumoniae, 125 µg/mL (≈ 415 µM); in [1] it was 125 µg/mL (≈ 415 µM).

As to `C/C(=N/NC(=O)c1nc(C(C)C)cs1)c1ccc([N+](=O)[O-])cc1`, the MIC in the assay with Enterococcus faecalis came to 250 µg/mL (≈ 752 µM); against Candida tropicalis, 125 µg/mL (≈ 376 µM); against Saccharomyces cerevisiae it was 500 µg/mL (≈ 1500 µM); in the assay on Bacillus subtilis, 250 µg/mL (≈ 752 µM); in the assay with Escherichia coli, 250 µg/mL (≈ 752 µM); in the assay with Staphylococcus aureus, 250 µg/mL (≈ 752 µM). Further, the MIC against Aspergillus niger was found to be 125 µg/mL (≈ 376 µM); against Pseudomonas aeruginosa, 250 µg/mL (≈ 752 µM); against Klebsiella pneumoniae, 250 µg/mL (≈ 752 µM); in assay [1], 125 µg/mL (≈ 376 µM).

`CC(=O)N1N=C(c2nc(C(C)C)cs2)OC1c1ccc(N(C)C)cc1` (stereo unspecified): the MIC is 125 µg/mL (≈ 349 µM) against Enterococcus faecalis; 31.2 µg/mL (≈ 87.2 µM) with Candida tropicalis; 31.2 µg/mL (≈ 87.2 µM) against Saccharomyces cerevisiae; 31.2 µg/mL (≈ 87.2 µM) against Bacillus subtilis; 16 µg/mL (≈ 44.6 µM) in the assay with Escherichia coli; 125 µg/mL (≈ 349 µM) against Staphylococcus aureus. For the same molecule, the minimal inhibitory concentration (MIC) was determined as 31.2 µg/mL (≈ 87.2 µM) against Aspergillus niger, 16 µg/mL (≈ 44.6 µM) in the assay on Pseudomonas aeruginosa, 31.2 µg/mL (≈ 87.2 µM) with Klebsiella pneumoniae and 62.5 µg/mL (≈ 174 µM) in assay [1].

For the molecule `O=C(O)c1cn(C2CC2)c2cc(N3CCNCC3)c(F)cc2c1=O` [CIPROFLOXACIN], the MIC against Enterococcus faecalis is ≤ 5 µg/mL; against Bacillus subtilis it was ≤ 1 µg/mL; with Escherichia coli, ≤ 1 µg/mL; in the assay on Staphylococcus aureus, ≤ 5 µg/mL; in the assay with Pseudomonas aeruginosa, ≤ 5 µg/mL; in the assay on Klebsiella pneumoniae it was ≤ 1 µg/mL.

As for `OC(Cn1cncn1)(Cn1cncn1)c1ccc(F)cc1F` [FLUCONAZOLE], the MIC against Candida tropicalis, in the assay on Saccharomyces cerevisiae and in the assay on Aspergillus niger was ≤ 1 µg/mL each time.

In the case of `NNC(=O)c1ccncc1` [ISONIAZID], the MIC in assay [1] was 0.25 µg/mL (≈ 1.82 µM).

`CCn1cc(C(=O)O)c(=O)c2cc(F)c(N3CCNCC3)cc21` [NORFLOXACIN]: the MIC is ≤ 5 µg/mL against Enterococcus faecalis; ≤ 1 µg/mL with Bacillus subtilis; ≤ 1 µg/mL against Escherichia coli; ≤ 5 µg/mL against Staphylococcus aureus; ≤ 5 µg/mL against Pseudomonas aeruginosa; ≤ 1 µg/mL against Klebsiella pneumoniae.
